# Experimental data taken from ChEMBL document CHEMBL1149329, “Synthesis and biological activity of sulfonamide derivatives of epipodophyllotoxin” (J Med Chem, 2004).
# Values joined by “and” are separate entries in the source; they are usually repeats but may differ in a detail not shown here. Equal values may be shown once.
# Tests used:
# [1] = target: DNA topoisomerase II (Homo sapiens) (UniProt P11388+Q02880); assay: Inhibition of human DNA Topoisomerase II mediated DNA cleavage through the stabilization of transient DAN/topoisomerase II cleavage complex; format: protein assay
# In short: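 Supercoiled pBS DNA (0.1 μg) preincubated 15 min at 30 °C with drug at 50 μM in 50 mM Tris-HCl pH 7.5, 1 mM ATP, 120 mM KCl, 10 mM MgCl2, 0.5 mM DTT, 0.1 mM EDTA, BSA. Two units human topo II added, 30 min at 30 °C. SDS/proteinase K digestion 30 min at 55 °C. 1% agarose gel with ethidium bromide; linear DNA percentage read, mean of three independent experiments.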
# L1210 [2] = assay: Percent of L1210 cells in the G2+M phase of the cell cycle at a compound concentration of 0.2 uM; format: functional, Mus musculus
# In short: (§1)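 L1210 cells (2.5 × 10⁵ cells/mL) were incubated for 21 h with compound at the stated concentration. Flow cytometry was run on 10⁴ cells per sample, and the percentage of cells in G2+M was recorded.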
# L1210 [3] = assay: Inhibitory concentration required to reduce 50 percent L1210 cell growth; format: functional, cell-based; conditions: Mus musculus
# In short: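 L1210 cells were grown in RPMI 1640 with 10% fetal calf serum, 2 mM glutamine, antibiotics and 10 mM HEPES (pH 7.4). Cells were exposed to compound for 48 h. MTT was then added for 4 h at 37 °C, and formazan was dissolved in DMSO and read at 540 nm. IC50 is the concentration reducing OD by 50%, from linear regression on the linear part of the curve. Triplicate.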
# L1210 [4] = assay: Percent of L1210 cells in the G2+M phase of the cell cycle at a compound concentration of 2.5 uM; format: functional, Mus musculus; in short: as §1
# L1210 [5] = assay: Percent of L1210 cells in the G2+M phase of the cell cycle at a compound concentration of 10 uM; format: functional, Mus musculus; in short: as §1
# L1210 [6] = assay: Percent of L1210 cells in the G2+M phase of the cell cycle at a compound concentration of 5 uM; Toxic at 10 uM; format: functional, Mus musculus; in short: as §1
# P388 [7] = assay: Evaluated for long-term survivors scored at day 60; 0/6; format: functional, Mus musculus
# P388 [8] = assay: Antitumor activity against P388 leukemia at dose range of 12.5-200 mg/kg on day 1, activity expressed as maximum tolerated dose; format: functional, Mus musculus
# P388 [9] = assay: Median survival time of treated animals/median survival time of control animals; format: functional, Mus musculus
# L1210 [10] = assay: Percent of L1210 cells in the G2+M phase of the cell cycle at a compound concentration of 0.5 uM; format: functional, Mus musculus; in short: as §1
# A-431 = assay: […] antiproliferative activity against A431 cell line; format: functional; conditions: Homo sapiens
# A549 [11] = assay: Antitumor activity against A549 non small cell carcinoma at dose range of 25-100 mg/kg on day 14, 21, 28; activity expressed as maximum tolerated dose; format: functional, Homo sapiens
# In short: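 A549 human lung tumour cells were implanted orthotopically, 10⁶ cells through the chest wall into the left pleural space of anaesthetised BALB/C nude mice. Once tumours were established, drug was given iv on days 14, 21 and 28 after tumour cell injection. The endpoint was life span, expressed as T/C (%) = median survival time of treated/control × 100. MTD was the dose causing no toxic death and/or no weight loss >20%.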
# A549 [12] = assay: […] antiproliferative activity against A549 cell line; format: functional; conditions: Homo sapiens
# DU-145 = assay: […] antiproliferative activity against DU-145 cell line; format: functional; conditions: Homo sapiens
# HT-29 = assay: […] antiproliferative activity against HT-29 cell line; format: functional; conditions: Homo sapiens
# IGROV-1 = assay: […] antiproliferative activity against IGROV1 cell line; format: functional; conditions: Homo sapiens
# K562 = assay: […] antiproliferative activity against K-562 cell line; format: functional; conditions: Homo sapiens
# L1210 [13] = assay: […] antiproliferative activity against L1210 cell line; format: functional; conditions: Mus musculus
# MDA-MB-231 = assay: […] antiproliferative activity against MDA-MB-231 cell line; format: functional; conditions: Homo sapiens
# NCI-H69 = assay: […] antiproliferative activity against NCI-H69 cell line; format: functional; conditions: Homo sapiens
# P388 [14] = assay: […] antiproliferative activity against P388 cell line; format: functional; conditions: Mus musculus
# P388 [15] = assay: Antitumor activity against P388 leukemia at dose range of 6.25-100 mg/kg on day 1, activity expressed as maximum tolerated dose; format: functional, Mus musculus
# SK-N-MC = assay: […] antiproliferative activity against SK-N-MC cell line; format: functional; conditions: Homo sapiens
# P388 [16] = assay: Antitumor activity against P388 leukemia at dose range of 3.12-50 mg/kg on day 1, activity expressed as maximum tolerated dose; format: functional, Mus musculus
compound,measurement,setting,value
COc1cc([C@@H]2c3cc4c(cc3[C@@H](NS(=O)(=O)c3ccc(N)cc3)[C@H]3COC(=O)[C@H]23)OCO4)cc(OC)c1O,Activity,[1],0
same,Effect,L1210 [2],75%
same,IC50,L1210 [3],0.34 µM
COc1cc([C@@H]2c3cc4c(cc3[C@@H](N)[C@H]3COC(=O)[C@H]23)OCO4)cc(OC)c1O,Activity,[1],0
same,Effect,L1210 [4],57%
same,IC50,L1210 [3],0.63 µM
COc1cc([C@@H]2c3cc4c(cc3[C@@H](NS(=O)(=O)c3sc(NC(C)=O)nc3C)[C@H]3COC(=O)[C@H]23)OCO4)cc(OC)c1O,Activity,[1],7
same,Effect,L1210 [5],68%
same,IC50,L1210 [3],3.6 µM
COc1cc([C@@H]2c3cc4c(cc3[C@@H](NS(=O)(=O)c3c(F)c(F)c(F)c(F)c3F)[C@H]3COC(=O)[C@H]23)OCO4)cc(OC)c1O,Activity,[1],0
same,Effect,L1210 [6],52%
same,IC50,L1210 [3],1 µM
COc1cc([C@@H]2c3cc4c(cc3[C@@H](NS(=O)(=O)CCCN=[N+]=[N-])[C@H]3COC(=O)[C@H]23)OCO4)cc(OC)c1O,Activity,[1],32
same,IC50,L1210 [3],0.035 µM
COc1cc([C@@H]2c3cc4c(cc3[C@@H](NS(=O)(=O)N3CCCCC3)[C@H]3COC(=O)[C@H]23)OCO4)cc(OC)c1O,Activity,[1],34
same,IC50,L1210 [3],0.12 µM
same,LTS,P388 [7],0
same,MTD,P388 [8],200
same,T/C,P388 [9],121%
same,Effect,L1210 [10],77%
CCCCS(=O)(=O)N[C@@H]1c2cc3c(cc2[C@@H](c2cc(OC)c(O)c(OC)c2)[C@H]2C(=O)OC[C@@H]21)OCO3,IC50,A-431,0.142 µM
same,MTD,A549 [11],50
same,IC50,A549 [12],0.0626 µM
same,IC50,DU-145,0.304 µM
same,Activity,[1],10
same,IC50,HT-29,0.237 µM
same,Effect,L1210 [2],75%
same,IC50,IGROV-1,0.0614 µM
same,IC50,K562,0.139 µM
same,IC50,L1210 [3],0.033 µM
same,IC50,L1210 [13],0.0335 µM
same,IC50,MDA-MB-231,0.0692 µM
same,LTS,P388 [7],0
same,IC50,NCI-H69,0.316 µM
same,IC50,P388 [14],0.0161 µM
same,MTD,P388 [15],100
same,T/C,P388 [9],161% and 105%
same,IC50,SK-N-MC,0.0857 µM
COc1cc([C@@H]2c3cc4c(cc3[C@@H](NS(=O)(=O)c3ccc(S(C)(=O)=O)cc3)[C@H]3COC(=O)[C@H]23)OCO4)cc(OC)c1O,Activity,[1],10
same,Effect,L1210 [4],75%
same,IC50,L1210 [3],0.55 µM
COc1cc([C@@H]2c3cc4c(cc3[C@@H](NS(=O)(=O)c3cccs3)[C@H]3COC(=O)[C@H]23)OCO4)cc(OC)c1O,Activity,[1],9
same,IC50,L1210 [3],0.17 µM
same,LTS,P388 [7],0
same,MTD,P388 [16],12.5
same,T/C,P388 [9],102%
same,Effect,L1210 [10],71%
COc1cc([C@@H]2c3cc4c(cc3[C@@H](N=[N+]=[N-])[C@H]3COC(=O)[C@H]23)OCO4)cc(OC)c1O,Activity,[1],44
same,Effect,L1210 [4],61%
same,IC50,L1210 [3],0.57 µM
COc1cc([C@@H]2c3cc4c(cc3[C@@H](NS(=O)(=O)c3ccc(N=[N+]=[N-])cc3)[C@H]3COC(=O)[C@H]23)OCO4)cc(OC)c1O,Activity,[1],9
same,IC50,L1210 [3],0.21 µM
same,Effect,L1210 [10],69%
